tested on: DU-145; assay: The In vitro cytotoxicity value corresponding to 50% growth inhibition against DU-145 (prostate) cell line.; type: functional; settings: Homo sapiens

Row | SMILES | GI50
1 | CCOc1cc2c(cc1O)[C@@H](O)C[C@@H]1[C@@H]2CC[C@]2(C)[C@@H](O)CC[C@@H]12 | 0.71 µM
2 | CCOc1cc2c(cc1O)CC[C@@H]1[C@@H]2CC[C@]2(C)[C@@H](OS(=O)O[C@H]3CC[C@H]4[C@@H]5CCc6cc(O)c(OCC)cc6[C@H]5CC[C@]34C)CC[C@@H]12 | 1.1 µM
3 | CCOc1cc2c(cc1O)CC[C@@H]1[C@@H]2CC[C@]2(C)[C@@H](N)CC[C@@H]12.Cl | 1.9 µM
4 | CCOc1cc2c(cc1O)C(=O)C[C@@H]1[C@@H]2CC[C@]2(C)[C@@H](O)CC[C@@H]12 | 0.17 µM
5 | CC(=O)Oc1cc2c(cc1OCC(F)(F)F)[C@H]1CC[C@]3(C)[C@@H](OC(C)=O)CC[C@H]3[C@@H]1CC2=O | 20 µM

tested on: HCT-116; assay: In vitro cytotoxicity value corresponding to 50% growth inhibition against HCT116 (colon) cell line.; type: functional; settings: Homo sapiens

Row | SMILES | GI50
6 | CCOc1cc2c(cc1O)[C@@H](O)C[C@@H]1[C@@H]2CC[C@]2(C)[C@@H](O)CC[C@@H]12 | 0.35 µM
7 | CCOc1cc2c(cc1O)CC[C@@H]1[C@@H]2CC[C@]2(C)[C@@H](OS(=O)O[C@H]3CC[C@H]4[C@@H]5CCc6cc(O)c(OCC)cc6[C@H]5CC[C@]34C)CC[C@@H]12 | 0.49 µM
8 | CCOc1cc2c(cc1O)CC[C@@H]1[C@@H]2CC[C@]2(C)[C@@H](N)CC[C@@H]12.Cl | 3.2 µM
9 | CCOc1cc2c(cc1O)C(=O)C[C@@H]1[C@@H]2CC[C@]2(C)[C@@H](O)CC[C@@H]12 | 0.02 µM
10 | CC(=O)Oc1cc2c(cc1OCC(F)(F)F)[C@H]1CC[C@]3(C)[C@@H](OC(C)=O)CC[C@H]3[C@@H]1CC2=O | 21 µM

tested on: HOP-62; assay: In vitro cytotoxicity value corresponding to 50% growth inhibition against HOP-62(non small cell lung) cell line.; type: functional; settings: Homo sapiens

Row | SMILES | GI50
11 | CCOc1cc2c(cc1O)CC[C@@H]1[C@@H]2CC[C@]2(C)[C@@H](OS(=O)O[C@H]3CC[C@H]4[C@@H]5CCc6cc(O)c(OCC)cc6[C@H]5CC[C@]34C)CC[C@@H]12 | 0.83 µM
12 | CCOc1cc2c(cc1O)CC[C@@H]1[C@@H]2CC[C@]2(C)[C@@H](N)CC[C@@H]12.Cl | 11 µM
13 | CCOc1cc2c(cc1O)C(=O)C[C@@H]1[C@@H]2CC[C@]2(C)[C@@H](O)CC[C@@H]12 | 0.03 µM
14 | CC(=O)Oc1cc2c(cc1OCC(F)(F)F)[C@H]1CC[C@]3(C)[C@@H](OC(C)=O)CC[C@H]3[C@@H]1CC2=O | 20 µM

tested on: Panel (Carcinoma cell lines); assay: Mean graph midpoint for growth inhibition of all human cancer cell lines; type: functional; settings: not given

Row | SMILES | GI50
15 | CCOc1cc2c(cc1O)[C@@H](O)C[C@@H]1[C@@H]2CC[C@]2(C)[C@@H](O)CC[C@@H]12 | 0.83 µM
16 | CCOc1cc2c(cc1O)CC[C@@H]1[C@@H]2CC[C@]2(C)[C@@H](OS(=O)O[C@H]3CC[C@H]4[C@@H]5CCc6cc(O)c(OCC)cc6[C@H]5CC[C@]34C)CC[C@@H]12 | 1.1 µM
17 | CCOc1cc2c(cc1O)CC[C@@H]1[C@@H]2CC[C@]2(C)[C@@H](N)CC[C@@H]12.Cl | 3.3 µM
18 | CCOc1cc2c(cc1O)C(=O)C[C@@H]1[C@@H]2CC[C@]2(C)[C@@H](O)CC[C@@H]12 | 0.13 µM
19 | CC(=O)Oc1cc2c(cc1OCC(F)(F)F)[C@H]1CC[C@]3(C)[C@@H](OC(C)=O)CC[C@H]3[C@@H]1CC2=O | 20 µM

tested on: MDA-MB-435; assay: In vitro cytotoxicity value corresponding to 50% growth inhibition against MDA-MB-435 (breast) cell line.; type: functional; settings: Homo sapiens

Row | SMILES | GI50
20 | CCOc1cc2c(cc1O)[C@@H](O)C[C@@H]1[C@@H]2CC[C@]2(C)[C@@H](O)CC[C@@H]12 | 5.4 µM
21 | CCOc1cc2c(cc1O)CC[C@@H]1[C@@H]2CC[C@]2(C)[C@@H](OS(=O)O[C@H]3CC[C@H]4[C@@H]5CCc6cc(O)c(OCC)cc6[C@H]5CC[C@]34C)CC[C@@H]12 | 0.22 µM
22 | CCOc1cc2c(cc1O)CC[C@@H]1[C@@H]2CC[C@]2(C)[C@@H](N)CC[C@@H]12.Cl | 1.7 µM
23 | CCOc1cc2c(cc1O)C(=O)C[C@@H]1[C@@H]2CC[C@]2(C)[C@@H](O)CC[C@@H]12 | < 0.01 µM
24 | CC(=O)Oc1cc2c(cc1OCC(F)(F)F)[C@H]1CC[C@]3(C)[C@@H](OC(C)=O)CC[C@H]3[C@@H]1CC2=O | 18 µM

tested on: OVCAR-3; assay: In vitro cytotoxicity value corresponding to 50% growth inhibition against OVCAR-3 (ovarian) cell line.; type: functional; settings: Homo sapiens

Row | SMILES | GI50
25 | CCOc1cc2c(cc1O)[C@@H](O)C[C@@H]1[C@@H]2CC[C@]2(C)[C@@H](O)CC[C@@H]12 | 0.35 µM
26 | CCOc1cc2c(cc1O)CC[C@@H]1[C@@H]2CC[C@]2(C)[C@@H](OS(=O)O[C@H]3CC[C@H]4[C@@H]5CCc6cc(O)c(OCC)cc6[C@H]5CC[C@]34C)CC[C@@H]12 | 0.27 µM
27 | CCOc1cc2c(cc1O)CC[C@@H]1[C@@H]2CC[C@]2(C)[C@@H](N)CC[C@@H]12.Cl | 1.3 µM
28 | CCOc1cc2c(cc1O)C(=O)C[C@@H]1[C@@H]2CC[C@]2(C)[C@@H](O)CC[C@@H]12 | 0.63 µM
29 | CC(=O)Oc1cc2c(cc1OCC(F)(F)F)[C@H]1CC[C@]3(C)[C@@H](OC(C)=O)CC[C@H]3[C@@H]1CC2=O | 24 µM

tested on: SF-539; assay: The In vitro cytotoxicity corresponding to 50% growth inhibition against […] (central nervous system) cell line.; type: functional; settings: Homo sapiens

Row | SMILES | GI50
30 | CCOc1cc2c(cc1O)CC[C@@H]1[C@@H]2CC[C@]2(C)[C@@H](OS(=O)O[C@H]3CC[C@H]4[C@@H]5CCc6cc(O)c(OCC)cc6[C@H]5CC[C@]34C)CC[C@@H]12 | 0.57 µM
31 | CCOc1cc2c(cc1O)CC[C@@H]1[C@@H]2CC[C@]2(C)[C@@H](N)CC[C@@H]12.Cl | 4 µM
32 | CCOc1cc2c(cc1O)C(=O)C[C@@H]1[C@@H]2CC[C@]2(C)[C@@H](O)CC[C@@H]12 | 0.71 µM
33 | CC(=O)Oc1cc2c(cc1OCC(F)(F)F)[C@H]1CC[C@]3(C)[C@@H](OC(C)=O)CC[C@H]3[C@@H]1CC2=O | 23 µM

tested on: SN12C; assay: In vitro cytotoxicity value corresponding to 50% growth inhibition against SN12C (renal) cell line.; type: functional; settings: Homo sapiens

Row | SMILES | GI50
34 | CCOc1cc2c(cc1O)[C@@H](O)C[C@@H]1[C@@H]2CC[C@]2(C)[C@@H](O)CC[C@@H]12 | 0.66 µM
35 | CCOc1cc2c(cc1O)CC[C@@H]1[C@@H]2CC[C@]2(C)[C@@H](OS(=O)O[C@H]3CC[C@H]4[C@@H]5CCc6cc(O)c(OCC)cc6[C@H]5CC[C@]34C)CC[C@@H]12 | 2.6 µM
36 | CCOc1cc2c(cc1O)CC[C@@H]1[C@@H]2CC[C@]2(C)[C@@H](N)CC[C@@H]12.Cl | 5.2 µM
37 | CCOc1cc2c(cc1O)C(=O)C[C@@H]1[C@@H]2CC[C@]2(C)[C@@H](O)CC[C@@H]12 | 0.18 µM
38 | CC(=O)Oc1cc2c(cc1OCC(F)(F)F)[C@H]1CC[C@]3(C)[C@@H](OC(C)=O)CC[C@H]3[C@@H]1CC2=O | 20 µM

molecular target: Tubulin (Bos taurus, UniProt Q6B856+Q862L2+Q862F3); assay: Evaluated for inhibition of tubulin polymerization.; type: functional; settings: not given
In short: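 Electrophoretically homogeneous bovine brain tubulin at 1.2 mg/mL (12 µM), preincubated at 26 °C with varying compound concentrations, then chilled on ice before GTP was added. Assembly was followed at 26 °C by turbidity at 350 nm, and the extent was read at 20 min. IC50 was derived graphically from at least two independent assays.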

Row | SMILES | IC50
39 | CCOc1cc2c(cc1O)[C@@H](O)C[C@@H]1[C@@H]2CC[C@]2(C)[C@@H](O)CC[C@@H]12 | 2.9 µM
40 | CCOc1cc2c(cc1O)CC[C@@H]1[C@@H]2CC[C@]2(C)[C@@H](OS(=O)O[C@H]3CC[C@H]4[C@@H]5CCc6cc(O)c(OCC)cc6[C@H]5CC[C@]34C)CC[C@@H]12 | 5.9 µM
41 | CCOc1cc2c(cc1O)CC[C@@H]1[C@@H]2CC[C@]2(C)[C@@H](N)CC[C@@H]12.Cl | > 40 µM
42 | CCOc1cc2c(cc1O)C(=O)C[C@@H]1[C@@H]2CC[C@]2(C)[C@@H](O)CC[C@@H]12 | 4.1 µM
43 | CC(=O)Oc1cc2c(cc1OCC(F)(F)F)[C@H]1CC[C@]3(C)[C@@H](OC(C)=O)CC[C@H]3[C@@H]1CC2=O | > 40 µM

molecular target: Tubulin beta chain (Bos taurus) (UniProt Q6B856); assay: Evaluated for % inhibition of colchicine binding to tubulin.; design: concentration or dose not given beside the values; settings: concentration not given here
Sequence (Q6B856 whole entry): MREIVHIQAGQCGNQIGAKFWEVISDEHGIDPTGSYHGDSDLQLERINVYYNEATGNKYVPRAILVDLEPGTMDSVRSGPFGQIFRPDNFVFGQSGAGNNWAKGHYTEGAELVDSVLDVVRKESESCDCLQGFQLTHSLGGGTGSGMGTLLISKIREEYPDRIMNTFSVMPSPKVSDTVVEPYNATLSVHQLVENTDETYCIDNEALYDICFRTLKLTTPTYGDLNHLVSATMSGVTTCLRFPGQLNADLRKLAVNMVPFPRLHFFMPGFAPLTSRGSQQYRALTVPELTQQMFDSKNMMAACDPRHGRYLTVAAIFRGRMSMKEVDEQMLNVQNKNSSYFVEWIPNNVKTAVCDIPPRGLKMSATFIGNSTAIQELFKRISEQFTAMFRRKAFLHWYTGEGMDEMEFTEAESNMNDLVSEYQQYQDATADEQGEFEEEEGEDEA
In short: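 Mixtures held 1.0 µM bovine brain tubulin (0.1 mg/mL), 5.0 µM [³H]colchicine and 50 µM inhibitor, incubated 10 min at 37 °C. Bound-colchicine inhibition is given as percent, from triplicate samples in each experiment.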

Row | inhibition | SMILES
44 | 24% | CCOc1cc2c(cc1O)CC[C@@H]1[C@@H]2CC[C@]2(C)[C@@H](OS(=O)O[C@H]3CC[C@H]4[C@@H]5CCc6cc(O)c(OCC)cc6[C@H]5CC[C@]34C)CC[C@@H]12
45 | 19% | CCOc1cc2c(cc1O)C(=O)C[C@@H]1[C@@H]2CC[C@]2(C)[C@@H](O)CC[C@@H]12

Row | SMILES | inhibition
46 | CCOc1cc2c(cc1O)[C@@H](O)C[C@@H]1[C@@H]2CC[C@]2(C)[C@@H](O)CC[C@@H]12 | 12%

tested on: UACC-62; assay: In vitro cytotoxicity value corresponding to 50% growth inhibition against UACC-62(melanoma) cell line.; type: functional; settings: Homo sapiens

Row | SMILES | GI50
47 | CCOc1cc2c(cc1O)[C@@H](O)C[C@@H]1[C@@H]2CC[C@]2(C)[C@@H](O)CC[C@@H]12 | 0.28 µM
48 | CCOc1cc2c(cc1O)CC[C@@H]1[C@@H]2CC[C@]2(C)[C@@H](OS(=O)O[C@H]3CC[C@H]4[C@@H]5CCc6cc(O)c(OCC)cc6[C@H]5CC[C@]34C)CC[C@@H]12 | 1.3 µM
49 | CCOc1cc2c(cc1O)CC[C@@H]1[C@@H]2CC[C@]2(C)[C@@H](N)CC[C@@H]12.Cl | 3.6 µM
50 | CCOc1cc2c(cc1O)C(=O)C[C@@H]1[C@@H]2CC[C@]2(C)[C@@H](O)CC[C@@H]12 | 0.01 µM
51 | CC(=O)Oc1cc2c(cc1OCC(F)(F)F)[C@H]1CC[C@]3(C)[C@@H](OC(C)=O)CC[C@H]3[C@@H]1CC2=O | 18 µM

Reference: ChEMBL document CHEMBL1130095, “Synthesis of analogs of 2-methoxyestradiol with enhanced inhibitory effects on tubulin polymerization and cancer cell growth” (J Med Chem, 1997)
